From ChEMBL document CHEMBL4390704, “1-Aryl-3-(4-methoxybenzyl)ureas as potentially irreversible glycogen synthase kinase 3 inhibitors: Synthesis and biological evaluation” (Bioorg Med Chem Lett, 2019)
The source made the active and inactive calls. The calls are words filed in the database; no cut-off is given here.

Target: T1, Glycogen synthase kinase-3 beta (Homo sapiens, UniProt P49841)
Experiment: Inhibition of recombinant human GSK3beta using prephosphorylated peptide as substrate measured after 30 mins by Kinase-glo luminescence assay
Target sequence in this assay (P49841 whole entry): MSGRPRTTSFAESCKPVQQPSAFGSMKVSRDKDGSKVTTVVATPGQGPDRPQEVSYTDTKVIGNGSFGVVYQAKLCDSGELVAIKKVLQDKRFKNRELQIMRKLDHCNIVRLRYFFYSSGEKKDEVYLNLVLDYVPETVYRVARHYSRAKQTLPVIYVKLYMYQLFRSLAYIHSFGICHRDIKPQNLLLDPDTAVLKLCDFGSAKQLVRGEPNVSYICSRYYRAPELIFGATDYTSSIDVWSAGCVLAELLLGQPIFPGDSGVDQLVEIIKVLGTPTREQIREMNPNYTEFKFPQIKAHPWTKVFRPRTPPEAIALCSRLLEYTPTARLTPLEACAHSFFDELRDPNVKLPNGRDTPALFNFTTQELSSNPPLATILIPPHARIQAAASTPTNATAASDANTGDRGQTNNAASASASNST

Structure (SMILES) | IC50 [nM]
COc1ccc(CNC(=O)Nc2nc3ccc(C(=O)CBr)cc3[nH]2)cc1 | 130
C#CC(=O)c1ccc2nc(NC(=O)NCc3ccc(OC)cc3)sc2c1 | 4210
COc1ccc(CNC(=O)Nc2nc3ccc(C(=O)CBr)cc3s2)cc1 | 770
C=CC(=O)Nc1ccc2nc(NC(=O)NCc3ccc(OC)cc3)[nH]c2c1 | > 10000
C=CC(=O)Nc1ccc2nc(NC(=O)NCc3ccc(OC)cc3)sc2c1 | > 10000
COc1ccc(CNC(=O)Nc2nc3ccc(C(C)=O)cc3s2)cc1 | 2260
C=CC(=O)c1ccc2nc(NC(=O)NCc3ccc(OC)cc3)sc2c1 | 4050
C=CC(=O)c1ccc2nc(NC(=O)NCc3ccc(OC)cc3)[nH]c2c1 | 1820

Second part, the molecule after the results:

IC50 [nM] | Structure (SMILES)
260 | COc1ccc(CNC(=O)Nc2nc3ccc(C(C)=O)cc3[nH]2)cc1
110 | COc1ccc(CNC(=O)Nc2nc3ccc(C#N)cc3s2)cc1
2470 | C#CC(=O)c1ccc2nc(NC(=O)NCc3ccc(OC)cc3)[nH]c2c1
86 | COc1ccc(CNC(=O)Nc2nc3ccc(C#N)cc3[nH]2)cc1

Target: T1, Glycogen synthase kinase-3 beta
Experiment: Time-dependent irreversible inhibition of recombinant human GSK3beta at 0.05 to 0.2 uM using prephosphorylated peptide as substrate by Kinase-glo luminescence assay
Procedure, shortened: (§1)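 Inhibitor pre-incubated with GSK-3β for varying lengths of time before the kinase reaction. Inhibition is expressed as percentage inhibition at each pre-incubation time.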
Target sequence in this assay (P49841 whole entry, looked up): as the sequence (P49841 whole entry) above

TDI | Structure (SMILES)
Active | COc1ccc(CNC(=O)Nc2nc3ccc(C(=O)CBr)cc3[nH]2)cc1

Target: T1, Glycogen synthase kinase-3 beta
Experiment: Time-dependent irreversible inhibition of recombinant human GSK3beta at 0.05 to 0.1 uM using prephosphorylated peptide as substrate by Kinase-glo luminescence assay
Procedure, shortened: as §1
Target sequence in this assay (P49841 whole entry, looked up): as the sequence (P49841 whole entry) above

TDI | Structure (SMILES)
Active | COc1ccc(CNC(=O)Nc2nc3ccc(C#N)cc3[nH]2)cc1
